From PubChem BioAssay
APOBEC3A inh: inhibitors of human APOBEC3A DNA deaminase | P31941 | recombinant A3A, FAM/TAMRA ssDNA deamination fluorescence | inhibition, % at 20 µM | 330,000 tested, 0.41% active;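 active means at least 40% inhibition at 20 µM here, with at most 30% in a related deaminase screen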;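 further: plate controls were A3A with DMSO for no effect and wells lacking A3A enzyme for full effect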
ABHD5 PLIN5 PPI: ABHD5-PLIN5 protein interaction inhibition; Q00G26+Q8WTS1; Split G. princeps luciferase complementation, luminescence, 4 h; inhibition, % at 4 µM; 360,000 tested, 0.78% active;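 active means inhibition above the mean inhibition across every tested compound plus 3 SD, cut at about 22% in these data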;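 further: 0% = DMSO only wells and the 100% control is not disclosed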
Target sequence (Q00G26 whole entry, looked up): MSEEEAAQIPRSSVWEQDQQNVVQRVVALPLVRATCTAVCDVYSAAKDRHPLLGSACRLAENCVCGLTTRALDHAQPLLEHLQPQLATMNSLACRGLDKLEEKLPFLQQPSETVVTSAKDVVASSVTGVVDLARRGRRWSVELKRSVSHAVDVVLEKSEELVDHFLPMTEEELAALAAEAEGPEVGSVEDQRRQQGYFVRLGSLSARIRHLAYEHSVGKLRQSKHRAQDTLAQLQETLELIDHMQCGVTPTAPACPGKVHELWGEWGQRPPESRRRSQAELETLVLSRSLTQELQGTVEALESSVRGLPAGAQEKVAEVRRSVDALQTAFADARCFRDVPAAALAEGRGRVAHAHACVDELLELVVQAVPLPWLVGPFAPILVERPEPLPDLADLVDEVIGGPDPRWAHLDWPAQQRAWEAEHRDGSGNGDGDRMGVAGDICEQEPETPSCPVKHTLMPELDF
Target sequence (Q8WTS1 whole entry, looked up): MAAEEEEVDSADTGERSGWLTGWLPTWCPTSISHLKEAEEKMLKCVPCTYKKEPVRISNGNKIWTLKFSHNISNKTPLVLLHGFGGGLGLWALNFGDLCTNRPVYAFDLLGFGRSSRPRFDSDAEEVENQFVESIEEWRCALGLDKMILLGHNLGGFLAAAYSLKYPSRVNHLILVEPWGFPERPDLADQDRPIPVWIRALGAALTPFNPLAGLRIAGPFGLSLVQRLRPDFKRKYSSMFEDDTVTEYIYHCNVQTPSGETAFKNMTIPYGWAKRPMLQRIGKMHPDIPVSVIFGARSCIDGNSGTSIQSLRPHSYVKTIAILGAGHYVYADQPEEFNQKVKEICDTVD
HCV NS3 hel inh: blocks Hepatitis C virus NS3 helicase unwinding. AID 1800. 290,000 tested, 0.56% active. NS3 helicase DNA unwinding, Cy5 molecular beacon fluorescence. inhibition, % at 10.9 µM;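 active means inhibition above the mean of all tested compounds plus 3 SD, set per campaign, cut at about 35% in these data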;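 further: 0% = DMSO wells and 100% = thioflavine S control wells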
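System: HCV NS3 helicase fragment; control set: DMSO and thioflavine S; technique: Cy5 fluorescence at 0 and 60 min, beacon hairpin quenching; reagent: beacon DNA duplex substrate plus ATP; replicates: singlicate; schedule: 1 h reaction at 25 °C, ATP-initiated; medium: MOPS buffer pH 6.5 with MgCl2, DTT, Tween20, BSA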
core dimer inh: blocks dimerization of HCV core protein. 300,000 tested, 0.33% active. AID 1899. inhibition, % at 5 µM. TR-FRET GST/Flag-core106 dimerization, 1536-well;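 active means inhibition above the mean of all tested compounds plus 3 SD, set per screening campaign, cut at about 45% in these data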
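System: GST-tagged and Flag-tagged HCV core protein residues 1-106 / Input: core106 proteins, GST 13.5 nM and Flag 17 nM / Buffer or medium: KF-containing HEPES buffer, pH 7.45, DTT, CHAPS, BSA / Probe or stimulus: Eu-anti-GST and XL665-anti-Flag labelled anti-tag antibodies / Schedule: 4 h, 22.5 °C incubation / Technique: TR-FRET 671 and 617 nm emission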
A3G deaminase: inhibitors of human APOBEC3G DNA deaminase | 330,000 tested, 0.28% active | Q9HC16 | recombinant A3G, ssDNA deamination FAM/TAMRA fluorescence | AID 493012 | inhibition, % at 20 µM;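 active means inhibition of at least 40% at 20 µM, with no more than 30% in the related APOBEC3A deaminase screen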;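 further: plate controls were DMSO wells with A3G for no effect and wells lacking A3G enzyme for full effect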
PRMT1 inh: PRMT1 (human) inhibition, primary screen. inhibition, % at 2.79 µM. Q99873. 370,000 tested, 1.3% active. recombinant PRMT1, activity-based probe fluorescence polarization;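 active means inhibition above about 21% made by adding two undisclosed values, limit read from the data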
An asterisk follows results filed as active; nt = not tested or not shown. Sampled rows, rich in hits. Any-hit rate of the full collection: about 2.9%.

SMILES	APOBEC3A inh	ABHD5 PLIN5 PPI	HCV NS3 hel inh	core dimer inh	A3G deaminase	PRMT1 inh
CC(=O)Nc1cc(-c2ccccc2)cn2c(-c3ccc(F)cc3)cnc12	nt	3.3	nt	nt	nt	4.1
Cc1ccc2cc(C#N)c(NCc3ccccc3)nc2c1	-0.2	-4.9	11.0	48.3*	-7.0	3.0
C/C(=N\NC(=O)c1cc(O)ccc1O)c1cccc(NC(=O)c2cccc(Cl)c2)c1	16.8	-5.4	23.7	-6.7	11.0	31.2*
COCCN(C(=O)c1ccc2c(c1)S(=O)(=O)N=C1CCCCCN12)c1c(N)n(CC(C)C)c(=O)[nH]c1=O	nt	-4.5	nt	nt	nt	-2.3
O=[N+]([O-])c1ccccc1/C=C/C=N/n1c(-c2cc(-c3ccccc3)n[nH]2)n[nH]c1=S	-3.8	-7.2	-0.9	14.6	2.1	-5.1
O=C(C[n+]1cc(-c2ccc(Cl)cc2)n2c1CCC2)N1c2ccccc2Sc2ccccc21	0.5	22.6*	-59.9	-7.3	-3.3	-2.8
Cc1ccc(C(=O)NN2CC(O)=C(c3nc(-c4cccc([N+](=O)[O-])c4)cs3)C2=N)cc1	6.8	-2.5	2.7	53.5*	8.2	-2.8
Cc1nnnn1/C(=C\c1ccccc1)C(=O)OCC(=O)Nc1cccc(S(=O)(=O)N(C)C)c1	5.5	49.8*	nt	nt	32.6	13.1
Cc1c(O)nc(SCC(=O)Nc2ccc3c4c(cccc24)CC3)n(-c2ccc(F)cc2)c1=O	-0.5	-3.6	16.2	-0.7	-6.9	24.6*
CCCn1c2ccccc2c2nnc(SCCN3CCOCC3)nc21	-7.6	2.2	-1.0	4.9	-8.2	23.9*
Cc1csc(NC(=O)c2cc(-c3ccco3)nc3ccccc23)n1	26.8	5.9	26.2	33.9	15.6	23.5*
COc1ccc(S(=O)(=O)N2CCN(C)CC2)cc1NC(=O)c1ccccc1	-0.6	-2.2	-4.3	-2.0	-9.3	4.1
CCCCCCCCN1C(=O)[C@@H](CC(=O)NCc2ccc(OC)c(OC)c2)C[C@@]2(C(=O)OC)C1=C[C@H](C(C)C)O[C@@H]2C1CC1	nt	nt	nt	nt	nt	3.3
Cc1c(N)cc2c(c1N)C(C)(C)CC2(C)C	nt	-9.2	nt	nt	nt	-1.6
O=C1NC(=O)C(=Cc2ccccc2[N+](=O)[O-])S1	nt	-26.5	nt	nt	nt	9.3
COc1ccccc1N1CCN(C(=O)c2ccc(N(C)S(=O)(=O)c3ccccc3)cc2)CC1	-0.6	-0.1	-16.0	4.0	-6.0	1.6
NC(=O)C1CCN(c2ncc(Br)s2)CC1	nt	nt	nt	nt	nt	21.6*
C=CCC1NS(=O)(=O)OC(CCc2ccccc2)C1O (stereo not drawn)	2.6	-1.4	26.4	-12.6	6.1	-0.2
CC(=O)Nc1ccc(SCCN2CC[C@@H](O)CCC2=O)cc1	-5.6	4.0	nt	nt	-6.6	-1.9
S=c1[nH]nc(-c2n[nH]c3c2CCC3)n1N=Cc1c[nH]c2ccccc12	nt	nt	nt	nt	nt	22.4*
COc1ccc(/C=C/c2c([N+](=O)[O-])c(=O)n(C)c(=O)n2C)cc1O	1.0	1.5	4.1	3.7	-3.7	-0.6
O=C(CSC1=NC2(CCCCC2)N=C1c1ccccc1)Nc1ccc2c(c1)OCCO2	-1.0	-23.5	8.0	2.1	-0.2	22.1*
CCOC(=O)c1c(CSc2ccccc2)n(C)c2ccc(O)cc12	-1.8	-5.2	-1.4	2.5	-4.6	10.1
O=C1C(Cl)=C(N2CCOCC2)C(=O)N1c1cccc(Cl)c1	0.5	15.1	12.2	0.8	-5.2	22.1*
CCCCC(=Nc1ccc(N)cc1)C1=C(O)C(C(=O)OC)C(C)(C)CC1=O (stereo not drawn)	-3.9	-18.2	18.0	-30.4	-4.3	17.4
SMILES	APOBEC3A inh	ABHD5 PLIN5 PPI	HCV NS3 hel inh	core dimer inh	A3G deaminase	PRMT1 inh
CC(=O)Nc1ccc(S(=O)(=O)NCC(=O)N2CCN(S(=O)(=O)c3cccs3)CC2)cc1	-2.9	-15.3	nt	nt	-1.8	24.4*
CC(C)(C)NC(=O)C1N(c2cccnc2)C(=O)C2C(C(=O)Nc3ccccc3F)C3(C)C=CC21O3 (stereo not drawn)	0.2	3.9	2.8	-5.6	1.3	21.7*
O=C1NC(=S)/C(=C\c2ccc(-c3ccccc3Cl)o2)S1	nt	-4.4	33.9	5.2	nt	67.1*
CCc1cc(C(=O)N=Nc2c(O)[nH]c3ccc([N+](=O)[O-])cc23)c2ccccc2n1	3.5	6.2	18.4	58.0*	-3.4	0.8
COc1ccc2nc(C)cc(SCC(=O)N/N=C/c3ccc(O)c(O)c3)c2c1	6.9	-4.0	-17.0	1.7	4.1	6.0
O=C1CC(N2CCN(c3ccc(F)cc3)CC2)C(=O)N1c1ccc(F)cc1 (stereo not drawn)	-2.0	2.1	-0.1	-3.6	-3.3	0.4
O=C(COC(=O)Cn1cc(C(F)(F)F)ccc1=O)NCc1ccccc1	0.6	-7.3	nt	nt	-6.9	1.3
Cc1ccccc1CN(C)CCS(=O)(=O)c1cc(Cl)ccc1Cl	-2.7	22.6*	-6.8	0.2	-9.9	0.6
O=C(N/N=C/c1ccc([N+](=O)[O-])o1)c1cn(-c2ccccc2)nc1-c1ccc(Cl)cc1	2.1	4.0	8.2	46.1*	-4.6	-3.8
Cc1ccc(S(=O)(=O)N(C)CC(=O)N2CCN(C(=O)c3ccco3)CC2)cc1	-0.5	-2.8	2.4	-1.9	1.9	-0.4
O=C1C(C2=C(O)c3ccccc3C2=O)=Nc2ccccc21	-0.9	-21.6	24.3	-30.9	-7.1	21.3*
O=[N+]([O-])c1ccc(C=CC=Cc2ccccc2)cc1	nt	-0.7	nt	nt	nt	-3.6
NC(=O)c1nn(Cc2ccccc2)c(=O)c2ccccc12	-3.6	11.0	3.1	1.9	-5.3	-0.2
Cc1ccc(-c2cc(C(=O)NC3=NCCS3)c3cc(Br)ccc3n2)o1	-0.6	nt	19.2	51.4*	2.0	nt
O=C(NCc1cccs1)C1C(=O)Nc2ccccc2C(=O)N1Cc1ccccc1 (stereo not drawn)	nt	-7.2	nt	nt	nt	7.4
Nn1c(SCC(=O)NC(=O)NCc2ccco2)nnc1-c1ccc(OC(F)F)cc1	32.6	4.3	2.5	78.9*	15.2	3.0
CCN1C(=O)[C@H]2[C@H]3CN=C(SC)N3[C@@](Cc3ccccc3)(C(=O)OC)[C@H]2C1=O	2.7	-0.7	nt	nt	-2.3	2.0
O=C(CSc1nnc(-c2ccco2)o1)c1ccccc1	2.7	-2.6	5.8	23.2	0.7	19.1
COC(=O)CSc1nnc([C@H](Cc2ccccc2)NC(=O)OC(C)(C)C)o1	-1.7	1.1	-2.1	-4.9	-5.1	0.8
COC(=O)C1=C(C)N(C)C(=O)/C1=C\c1ccco1	-2.0	3.6	2.6	-6.4	-2.6	1.9
CCOc1ccc2nc(NC(=O)CN3C(=O)C4CCCCC4C3=O)sc2c1 (stereo not drawn)	-0.1	2.8	nt	2.8	-4.0	1.0
C#CCOCCOCCOCCNc1nc(N2CCN(C(=O)[C@H](Cc3ccc(O)cc3)n3cc([C@@H](N)C(C)CC)nn3)CC2)nc(N2CCN(C(=O)[C@H](Cc3cc4ccccc4[nH]3)n3cc([C@@H](N)C(C)CC)nn3)CC2)n1 (stereo partly drawn)	-3.8	24.6*	-31.2	-5.7	-6.2	nt
